From PubChem
FXN GAA850 act: increases GAA850 frataxin promoter reporter activity; 360,000 compounds, 0.56% hits; HEK293 lucGAA850 FXN promoter luciferase reporter, 24 h; percent of 10 µM SAHA response; activation, % at 6 µM;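 active = activation above the average of all compounds screened plus 3 SD, cutoff fixed separately per campaign, cut at about 7.5% in these data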;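 also: 0% = DMSO wells and 100% = 10 µM SAHA wells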
HIF activator: HIF pathway transcriptional activation; U2OS HRE-luciferase reporter, luminescence; normalized: DMSO 0%, desferrioxamine 100%; activation, % at 7.5 µM (by protocol); 300,000 compounds, 0.32% hits; AID 1910;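 active = mean activation of at least 10% of the iron chelator positive control signal, with at least half of replicates also reaching 10%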
AHR act: activators of human aryl hydrocarbon receptor. P35869. AHR-responsive luciferase reporter cells, luminescence. activation, % at 5 µM. 320,000 compounds, 2.5% hits. AID 2796; in the data active = activation above about 47%;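 also: 0% = vehicle wells and 100% = reference agonist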
Target sequence (P35869 whole entry, looked up): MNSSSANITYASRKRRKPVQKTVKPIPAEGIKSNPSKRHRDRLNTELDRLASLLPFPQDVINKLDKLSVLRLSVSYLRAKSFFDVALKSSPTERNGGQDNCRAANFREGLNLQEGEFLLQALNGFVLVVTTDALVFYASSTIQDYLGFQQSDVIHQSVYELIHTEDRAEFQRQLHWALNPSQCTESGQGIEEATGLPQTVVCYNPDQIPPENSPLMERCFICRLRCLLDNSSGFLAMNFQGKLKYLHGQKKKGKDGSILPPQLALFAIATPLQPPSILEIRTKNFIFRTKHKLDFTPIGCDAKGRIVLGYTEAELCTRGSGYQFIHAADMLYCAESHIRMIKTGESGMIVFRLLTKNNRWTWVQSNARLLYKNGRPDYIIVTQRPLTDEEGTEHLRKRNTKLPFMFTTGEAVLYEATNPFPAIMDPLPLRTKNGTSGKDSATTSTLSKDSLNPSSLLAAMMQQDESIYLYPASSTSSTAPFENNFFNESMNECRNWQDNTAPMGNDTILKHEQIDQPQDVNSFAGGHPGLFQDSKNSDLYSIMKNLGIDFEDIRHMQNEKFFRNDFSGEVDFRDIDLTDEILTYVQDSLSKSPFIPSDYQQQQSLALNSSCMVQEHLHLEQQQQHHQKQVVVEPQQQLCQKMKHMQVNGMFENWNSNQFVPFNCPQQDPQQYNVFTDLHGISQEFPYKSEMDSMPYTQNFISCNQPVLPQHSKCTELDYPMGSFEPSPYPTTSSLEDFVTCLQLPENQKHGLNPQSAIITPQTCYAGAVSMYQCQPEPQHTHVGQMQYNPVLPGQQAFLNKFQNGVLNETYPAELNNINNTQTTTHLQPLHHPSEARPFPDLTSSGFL
SR-BI uptake up: enhances SR-BI lipid uptake from DiI-HDL; CHO ldlA[mSR-BI] cells, DiI-HDL uptake fluorescence, 3 h; 100 = double the neutral-control signal; activation, % at 12.5 µM; 320,000 compounds, 0.096% hits;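 active = mean replicate activation of at least 60% and every replicate at or above 60%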;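 also: 0% = median plate neutral-control signal and 100% = twice that signal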
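system = CHO ldlA[mSR-BI] cells, LDL receptor-null, SR-BI overexpressing | medium = Ham's F12 with 0.5% BSA, HEPES 25 mM, pH 7.4 | probe or stimulus = DiI-HDL 10 µg/mL | compound dosing = single-point compound dose | incubation = compound exposure 3 h, 37 °C | technique = DiI fluorescence, bottom read | read-out = cell-associated DiI fluorescence as measure of HDL uptake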
ABCB6 inh 2: inhibitors of human ABC transporter ABCB6 | 360,000 compounds, 0.19% hits | fluorescence ratio to DMSO, % at 10 µM | K562-ABCB6 porphyrin accumulation, flow cytometry, 1 h; stronger effect = lower value | Q9NP58 | AID 602162;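 active = fluorescence ratio to DMSO below 75%, the collection mean minus 3 SD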;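 also: signal is porphyrin accumulated inside mitochondria; 100% equals median channel fluorescence of DMSO control wells; lower ratio means ABCB6 inhibition with less porphyrin fluorescence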
SR-BI DiI inh: mouse SR-BI HDL lipid transfer inhibition; 320,000 compounds, 0.96% hits; inhibition, % at 12.5 µM; ldlA[mSR-BI] CHO cells, DiI-HDL uptake fluorescence, 3 h; Q61009;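 active = mean replicate inhibition of at least 70% and a set share of replicates each scoring 70 or more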;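 also: 0% = median of neutral control wells and 100% = median of positive control wells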
AHR act cf: confirmation of human aryl hydrocarbon receptor activators | human cells, AHR-responsive luciferase reporter, luminescence | 2,300 compounds, 87% hits | AID 2845 | activation, % at 9 µM | shares compounds with AHR act; in the data active = activation above about 49%;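 also: HepG2 hepatoma cells carrying a DRE-driven firefly luciferase reporter; 0% = vehicle wells and 100% = reference agonist wells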
PXR act counter: activates human PXR in AHR activator counter-screen; shares compounds with AHR act; 2,300 compounds, 88% hits; activation, % at 11.6 µM; cell-based PXR reporter, luciferase luminescence; in the data active = activation above about 11%;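 also: human hepatoma DPX-2 cells expressing full-length human PXR; 0% = DMSO and 100% = reference agonist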
* = called active by the depositor; / = no result given. Sampled rows, rich in hits. Any-hit rate of the full collection: about 3.9%.

SMILES	FXN GAA850 act	HIF activator	AHR act	SR-BI uptake up	ABCB6 inh 2	SR-BI DiI inh	AHR act cf	PXR act counter
COc1ccc(C(=O)N/C(=C\c2cn(C)c3ccccc23)C(=O)OCC(C)C)cc1	-3	0	90*	-6	96	6	60*	137*
Cc1cccc(C(=O)N=c2sccn2C)c1[N+](=O)[O-]	4	4	99*	-7	97	7	82*	142*
Cc1cccc(C)c1NS(=O)(=O)c1ccc(-c2ccc(=O)[nH]n2)o1	1	0	4	9	99	-9	/	/
CCOC(=O)Cc1c(C)nc2c(-c3cccc(Br)c3)cnn2c1C	1	0	100*	-14	94	14	116*	21*
CC1=NN(c2ccccc2)C(=O)/C1=C/c1cccs1	2	0	84*	24	101	-24	87*	37*
CCOc1ccccc1NC(=O)Nc1ccc2c(c1)OCO2	3	1	103*	-57	99	57	115*	97*
COc1cc(C(=O)Nc2ccc(C(=O)c3cccs3)cc2)cc(OC)c1OC	1	0	2	-59	90	59	/	/
COCCCN1CC(=O)N2C(c3ccccc3)c3[nH]c4ccccc4c3C[C@H]2C1=O (some centres undefined)	0	0	10	-21	92	21	/	/
CN(C)CCCNc1nc(-c2ccc(Cl)cc2)nc2ccccc12	4	2	114*	34	93	-34	77*	26*
Cc1cc(Nc2ccc(F)cc2)n2nc(C)nc2n1	-1	0	6	14	101	-14	/	/
O=C(Nc1ccccc1N1CCCC1)c1ccccc1F	-1	0	6	-23	91	23	/	/
CCOCCCNC(=S)N1CCC(C(=O)c2ccc(C)cc2)CC1	2	0	1	-11	93	11	/	/
Nc1nc2ccccc2n1/N=C/c1ccc([N+](=O)[O-])s1	0	0	128*	-12	96	12	79*	11*
O=C(NCc1cccnc1)c1ccc(-c2ccccc2[N+](=O)[O-])o1	1	0	87*	29	98	-29	95*	39*
Cc1nn(-c2ccccc2)c(C)c1/C=N/Nc1nc2ccccc2[nH]1	6	1	181*	-57	89	57	34	26*
COc1ccc(C(=O)N/C(=C\c2cn(C)c3ccccc23)C(=O)OCCN(C)C)cc1	0	0	100*	20	100	-20	109*	94*
COc1ccc2c(c1)Sc1ccccc1N2	1	1	/	-5	102	5	/	/
CC(C)OC(=O)c1nnc(Cc2ccc(F)cc2)o1	1	0	91*	25	102	-25	30	9
CN(C)S(=O)(=O)c1cccc(NC(=O)c2cc(=O)[nH]c3ccccc23)c1	0	0	2	-27	101	27	/	/
COCc1cc(=O)n2[nH]c(-c3cccc(Br)c3)cc2n1	5	1	120*	24	97	-24	115*	13*
COc1ccccc1N1CCN(CC(=O)c2c(N)n(C)c(=O)n(C)c2=O)CC1	2	0	1	25	94	-25	/	/
COc1ccc2nc(NC(=O)CCN3C(=S)NC(C)(C)CC3C)sc2c1 (centres undefined)	-2	0	7	-9	89	9	/	/
CN(C)S(=O)(=O)Oc1ccc(Cl)cc1C(=O)Nc1ccc(F)cc1F	3	0	81*	-44	96	44	81*	191*
c1ccc(-c2nc3nc4ccccc4nc3n2Cc2ccco2)cc1	2	-19	99*	1	96	-1	71*	20*
COC(=O)/C(=C/c1ccc2c(c1)c1ccccc1n2C)NC(=O)c1ccccc1	0	2	82*	7	98	-7	104*	97*
O=C(Cc1nc2ccccc2[nH]1)N/N=C/c1ccccc1	3	0	11	17	104	-17	/	/
